Data published in PMC3172161 (ACS chemical neuroscience, 2011).
Where two headings read alike, the source gives them in different places.

Tests used:
[1] = target: T1, rat mGlu5 (Rattus norvegicus, UniProt P31424); assay: Calcium mobilization assay; format: cell-based; details: for % Glu Max: amplitude of response in the presence of 30 μM test compound as a percentage of maximal response (100 μM glutamate)
Method in brief: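 HEK293A cells stably expressing rat mGlu5 were plated at 20K/well and grown overnight at 37 °C in 6% CO2. They were loaded with 2 μM Fluo-4 AM at 37 °C in HBSS with 20 mM HEPES and 2.5 mM probenecid. Compound (10-point 1:3 series, 30 μM–1 nM final) was added 140 s before EC20 glutamate, then EC80 glutamate 74 s later. Ca2+ fluorescence read at 1 Hz; IC50 from four-parameter logistic fit.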

[2] = system: male CD-1 mice; assay: Marble burying model of anxiety; format: in vivo, mouse; details: 15 minute pretreatment
Method in brief: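 Male CD-1 mice (30–35 g) were habituated 30 min to the test room. After 15 min pretreatment each was placed alone in a cage with 12 evenly spaced marbles on 2.5 cm bedding. Burying recorded over 30 min; counterbalanced design; Dunnett's test versus vehicle.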

[3] = Brain homogenate binding assay; format: in vitro ADME; details: mouse
Method in brief: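 Fresh mouse brains (6–8) were homogenized 1:3 (w/w) in PBS on ice, spiked at 1000 ng/g and run in triplicate. Rapid equilibrium dialysis was against PBS for 4 h at 37 °C, 130 rpm. Matrix-balanced aliquots were extracted with acetonitrile/internal standard and analysed by LC/MS/MS. fu = buffer/homogenate peak-area ratio, corrected for homogenate dilution.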

[4] = target: T1, rat mGlu5; assay: Radioligand binding assay, [3H]methoxyPEPy competition
Method in brief: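 Competition binding used membranes from rat mGlu5 HEK293A cells (40 μg/well) in 50 mM Tris/0.9% NaCl, pH 7.4, with [3H]methoxyPEPy (2 nM final) and test compound. Incubation was 1 h at room temperature with shaking, then GF/B filtration, 3–4 buffer washes and scintillation counting. Non-specific binding defined with 5 μM MPEP; curves fitted by four-parameter logistic equation.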

[5] = target: mGlu7 (Homo sapiens, UniProt Q14831); assay: Cell based functional selectivity assay
[6] = target: mGlu1 (Homo sapiens, UniProt Q13255); assay: Cell based functional selectivity assay
Chain of mGlu1 (Q13255 19-1194): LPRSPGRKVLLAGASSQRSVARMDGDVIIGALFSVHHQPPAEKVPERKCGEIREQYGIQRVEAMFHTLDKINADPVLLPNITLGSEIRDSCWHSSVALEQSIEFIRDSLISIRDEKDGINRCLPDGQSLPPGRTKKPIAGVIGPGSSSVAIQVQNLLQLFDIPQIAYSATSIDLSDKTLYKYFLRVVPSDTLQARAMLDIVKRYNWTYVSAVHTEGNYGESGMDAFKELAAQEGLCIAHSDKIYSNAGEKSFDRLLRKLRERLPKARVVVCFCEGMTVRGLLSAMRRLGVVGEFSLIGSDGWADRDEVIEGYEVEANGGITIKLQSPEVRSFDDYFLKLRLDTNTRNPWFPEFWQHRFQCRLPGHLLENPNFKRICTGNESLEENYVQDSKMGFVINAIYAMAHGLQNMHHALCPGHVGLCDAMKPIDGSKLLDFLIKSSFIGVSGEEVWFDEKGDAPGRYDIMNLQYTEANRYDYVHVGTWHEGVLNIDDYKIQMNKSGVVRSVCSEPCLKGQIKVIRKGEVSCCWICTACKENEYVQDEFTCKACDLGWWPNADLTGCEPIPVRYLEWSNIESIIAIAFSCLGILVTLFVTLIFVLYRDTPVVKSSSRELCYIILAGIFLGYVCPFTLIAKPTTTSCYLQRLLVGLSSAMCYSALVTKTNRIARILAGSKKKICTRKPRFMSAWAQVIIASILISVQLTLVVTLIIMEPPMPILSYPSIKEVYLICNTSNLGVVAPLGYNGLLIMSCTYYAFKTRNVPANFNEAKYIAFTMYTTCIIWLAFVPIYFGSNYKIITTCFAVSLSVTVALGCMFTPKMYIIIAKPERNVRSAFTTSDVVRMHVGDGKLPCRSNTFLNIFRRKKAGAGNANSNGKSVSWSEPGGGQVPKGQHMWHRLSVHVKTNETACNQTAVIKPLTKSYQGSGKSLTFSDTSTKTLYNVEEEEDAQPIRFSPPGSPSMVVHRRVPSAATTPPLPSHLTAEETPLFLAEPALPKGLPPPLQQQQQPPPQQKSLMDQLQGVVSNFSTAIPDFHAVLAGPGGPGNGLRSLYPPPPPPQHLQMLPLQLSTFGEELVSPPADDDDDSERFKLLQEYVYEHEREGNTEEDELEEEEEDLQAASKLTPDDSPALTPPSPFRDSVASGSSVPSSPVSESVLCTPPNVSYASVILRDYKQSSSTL

[7] = Plasma protein binding assay; format: in vitro ADME; details: human
[8] = target: mGlu3 (Homo sapiens, UniProt Q14832); assay: Cell based functional selectivity assay
[9] = target: mGlu4 (Homo sapiens, UniProt Q14833); assay: Cell based functional selectivity assay
Chain of mGlu4 (Q14833 33-912): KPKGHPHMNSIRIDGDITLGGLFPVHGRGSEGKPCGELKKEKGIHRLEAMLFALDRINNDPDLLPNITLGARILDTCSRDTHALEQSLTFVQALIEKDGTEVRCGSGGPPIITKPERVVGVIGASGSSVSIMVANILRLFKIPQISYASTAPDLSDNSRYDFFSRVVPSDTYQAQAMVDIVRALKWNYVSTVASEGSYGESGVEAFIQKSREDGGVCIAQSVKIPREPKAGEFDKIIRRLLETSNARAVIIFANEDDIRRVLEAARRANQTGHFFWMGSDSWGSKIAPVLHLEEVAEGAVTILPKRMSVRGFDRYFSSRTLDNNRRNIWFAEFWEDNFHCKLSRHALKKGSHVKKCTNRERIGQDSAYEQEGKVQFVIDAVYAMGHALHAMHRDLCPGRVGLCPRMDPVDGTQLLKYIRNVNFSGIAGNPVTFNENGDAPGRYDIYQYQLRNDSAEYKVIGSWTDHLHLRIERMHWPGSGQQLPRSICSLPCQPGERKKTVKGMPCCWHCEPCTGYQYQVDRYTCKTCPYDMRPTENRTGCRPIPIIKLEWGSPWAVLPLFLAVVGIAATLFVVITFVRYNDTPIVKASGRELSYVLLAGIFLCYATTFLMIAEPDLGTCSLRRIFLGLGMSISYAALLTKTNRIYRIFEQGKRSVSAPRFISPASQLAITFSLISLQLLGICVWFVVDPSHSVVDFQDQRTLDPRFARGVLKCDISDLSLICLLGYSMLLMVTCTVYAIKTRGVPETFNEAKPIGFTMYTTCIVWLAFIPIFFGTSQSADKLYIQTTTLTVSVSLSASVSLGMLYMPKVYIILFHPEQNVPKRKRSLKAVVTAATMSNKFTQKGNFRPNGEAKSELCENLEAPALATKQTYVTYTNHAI

[10] = system: C57Bl/6J mice; assay: Operant sensation seeking; format: in vivo, mouse; details: 10 min prior to sessions
Method in brief: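 Male C57Bl/6J mice (3–5 weeks) responded for varied visual and auditory stimuli: 10–14 daily 1 h FR-1 sessions, then 2 h progressive-ratio sessions. Test compound (0, 3, 10, 30 mg/kg in 10% Tween-80) or reference NAM (0, 1.5, 5, 15 mg/kg in saline; 12 FR sessions) given ip, 20 ml/kg, 10 min pre-session. Latin square, doses 48 h apart. Reinforcers earned analysed by repeated-measures ANOVA/Dunnett.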

[11] = Stability in liver microsomes; format: in vitro ADME; details: mouse liver microsomes; 1 μM, 15 min, 37 °C, NADPH
Method in brief: (§1)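 Test compound at 1 μM was incubated 15 min at 37 °C with shaking, with human or mouse liver microsomes, phosphate buffer and NADPH. Samples were analysed by UPLC-ESI-MS/MS on a C18 column with a formic acid/acetonitrile gradient. % parent remaining was calculated against similarly prepared un-incubated controls.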

[12] = Stability in liver microsomes; format: in vitro ADME; details: human liver microsomes; 1 μM, 15 min, 37 °C, NADPH
Method in brief: as §1

[13] = target: mGlu8 (Homo sapiens, UniProt O00222); assay: Cell based functional selectivity assay
Chain of mGlu8 (O00222 34-908): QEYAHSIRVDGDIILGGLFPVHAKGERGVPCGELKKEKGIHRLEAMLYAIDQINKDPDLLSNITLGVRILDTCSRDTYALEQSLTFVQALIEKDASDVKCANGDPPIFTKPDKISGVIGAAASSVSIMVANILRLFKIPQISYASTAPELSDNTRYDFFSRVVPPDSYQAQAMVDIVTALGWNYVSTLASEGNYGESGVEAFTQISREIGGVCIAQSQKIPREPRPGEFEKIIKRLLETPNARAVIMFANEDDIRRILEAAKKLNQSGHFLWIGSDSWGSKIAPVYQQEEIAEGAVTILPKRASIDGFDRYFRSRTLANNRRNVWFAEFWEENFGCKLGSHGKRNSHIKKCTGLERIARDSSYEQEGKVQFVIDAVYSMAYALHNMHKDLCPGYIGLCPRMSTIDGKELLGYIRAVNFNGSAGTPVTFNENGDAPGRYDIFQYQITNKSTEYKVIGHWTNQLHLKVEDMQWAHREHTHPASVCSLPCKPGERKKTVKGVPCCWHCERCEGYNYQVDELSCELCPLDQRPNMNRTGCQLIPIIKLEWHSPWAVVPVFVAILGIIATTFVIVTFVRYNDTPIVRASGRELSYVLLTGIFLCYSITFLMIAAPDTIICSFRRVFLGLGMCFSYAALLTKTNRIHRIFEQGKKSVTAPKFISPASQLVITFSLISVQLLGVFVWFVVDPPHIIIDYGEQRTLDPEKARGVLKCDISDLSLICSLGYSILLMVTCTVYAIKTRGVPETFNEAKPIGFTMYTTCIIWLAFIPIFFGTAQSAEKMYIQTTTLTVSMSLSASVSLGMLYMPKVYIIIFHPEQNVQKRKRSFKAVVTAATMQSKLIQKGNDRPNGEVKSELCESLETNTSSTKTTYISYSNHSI

[14] = Mouse pharmacokinetic study, intraperitoneal dosing; format: in vivo
Method in brief: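 Male CD-1 mice (~30 g) received 10 mg/kg ip as a 0.5 mg/ml microsuspension in 10% Tween 80/water (20 ml/kg). Plasma (cardiac puncture, EDTA) and PBS-washed brains were collected at 15, 30, 60, 180 and 360 min, n=3 per time. Brains homogenized 1:5 (w/w) in PBS; samples precipitated with acetonitrile plus internal standard and run on HPLC/MS/MS. Dilution-corrected; noncompartmental analysis.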

[15] = target: mGlu5 in rat cortical astrocytes (Rattus norvegicus, UniProt P31424); assay: Rat cortical astrocytes assay; format: cell-based; details: fixed concentration 10 μM, increasing concentrations of glutamate
Chain of mGlu5 in rat cortical astrocytes (P31424 21-1203): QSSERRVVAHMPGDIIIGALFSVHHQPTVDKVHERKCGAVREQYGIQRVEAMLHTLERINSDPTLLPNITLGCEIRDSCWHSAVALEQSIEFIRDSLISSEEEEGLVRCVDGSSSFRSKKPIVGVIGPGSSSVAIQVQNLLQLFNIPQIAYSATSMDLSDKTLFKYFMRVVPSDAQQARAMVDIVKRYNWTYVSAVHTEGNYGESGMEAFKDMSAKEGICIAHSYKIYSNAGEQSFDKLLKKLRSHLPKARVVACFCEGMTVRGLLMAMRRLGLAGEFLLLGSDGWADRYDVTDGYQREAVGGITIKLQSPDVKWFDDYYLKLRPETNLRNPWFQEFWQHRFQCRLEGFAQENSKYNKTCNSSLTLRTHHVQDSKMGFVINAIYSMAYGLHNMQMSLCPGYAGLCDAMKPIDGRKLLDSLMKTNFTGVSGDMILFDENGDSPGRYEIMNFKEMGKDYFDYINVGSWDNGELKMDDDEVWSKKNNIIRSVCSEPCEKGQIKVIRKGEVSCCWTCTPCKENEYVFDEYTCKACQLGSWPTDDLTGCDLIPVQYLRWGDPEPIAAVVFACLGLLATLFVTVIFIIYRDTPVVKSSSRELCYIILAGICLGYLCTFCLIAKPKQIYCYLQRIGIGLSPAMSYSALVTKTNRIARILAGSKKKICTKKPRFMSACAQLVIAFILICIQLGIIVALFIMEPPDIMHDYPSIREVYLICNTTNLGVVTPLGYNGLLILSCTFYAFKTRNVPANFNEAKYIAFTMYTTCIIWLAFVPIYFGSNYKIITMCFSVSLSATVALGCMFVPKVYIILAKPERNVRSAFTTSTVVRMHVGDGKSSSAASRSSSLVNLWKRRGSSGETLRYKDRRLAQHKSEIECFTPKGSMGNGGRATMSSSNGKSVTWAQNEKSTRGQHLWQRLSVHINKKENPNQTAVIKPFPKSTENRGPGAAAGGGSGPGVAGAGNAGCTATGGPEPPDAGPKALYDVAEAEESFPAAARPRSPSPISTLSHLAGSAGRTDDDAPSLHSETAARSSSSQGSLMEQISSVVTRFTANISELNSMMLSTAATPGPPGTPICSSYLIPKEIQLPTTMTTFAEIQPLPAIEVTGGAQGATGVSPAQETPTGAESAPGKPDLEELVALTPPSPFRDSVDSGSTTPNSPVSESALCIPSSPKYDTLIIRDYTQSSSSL

[16] = Plasma protein binding assay; format: in vitro ADME; details: mouse
[17] = system: C57Bl/6J mice; assay: Food reinforcer self-administration, progressive ratio responding; format: in vivo, mouse; details: 3, 10, 30 mg/kg i.p., 10 min prior to sessions
Method in brief: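 Male C57Bl/6J mice (3–5 weeks) responded for ~40 μl of 10% vanilla Ensure: 10–14 daily 1 h FR-1 sessions, then 2 h progressive-ratio sessions. Test compound (0, 3, 10, 30 mg/kg in 10% Tween-80) or reference NAM (0, 1.5, 5, 15 mg/kg in saline) given ip, 20 ml/kg, 10 min pre-session. Latin square, doses 48 h apart. Reinforcers earned analysed by repeated-measures ANOVA/Dunnett.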

[18] = target: mGlu2 (Homo sapiens, UniProt Q14416); assay: Cell based functional selectivity assay
Chain of mGlu2 (Q14416 19-872): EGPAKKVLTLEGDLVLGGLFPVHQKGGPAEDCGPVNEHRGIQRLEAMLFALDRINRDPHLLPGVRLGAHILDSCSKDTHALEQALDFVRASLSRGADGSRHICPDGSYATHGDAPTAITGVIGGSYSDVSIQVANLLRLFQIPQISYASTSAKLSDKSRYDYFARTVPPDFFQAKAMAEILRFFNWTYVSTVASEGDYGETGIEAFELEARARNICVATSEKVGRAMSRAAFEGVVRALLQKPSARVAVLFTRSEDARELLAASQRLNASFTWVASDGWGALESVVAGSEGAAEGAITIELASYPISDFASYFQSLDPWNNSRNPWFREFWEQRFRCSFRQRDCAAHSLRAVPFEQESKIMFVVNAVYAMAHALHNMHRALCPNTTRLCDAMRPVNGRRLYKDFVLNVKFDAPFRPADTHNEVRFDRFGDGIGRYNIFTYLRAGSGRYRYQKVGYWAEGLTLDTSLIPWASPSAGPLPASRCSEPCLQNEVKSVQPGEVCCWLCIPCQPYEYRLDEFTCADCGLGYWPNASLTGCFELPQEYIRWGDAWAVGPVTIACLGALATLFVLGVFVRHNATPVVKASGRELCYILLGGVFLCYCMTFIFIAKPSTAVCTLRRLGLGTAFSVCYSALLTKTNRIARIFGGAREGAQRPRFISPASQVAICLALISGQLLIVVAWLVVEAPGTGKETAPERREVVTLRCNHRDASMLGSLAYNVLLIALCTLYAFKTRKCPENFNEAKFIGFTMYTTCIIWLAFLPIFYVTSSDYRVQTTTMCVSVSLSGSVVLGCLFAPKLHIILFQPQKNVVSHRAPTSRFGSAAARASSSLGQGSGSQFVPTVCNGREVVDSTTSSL

[19] = male, CD-1, mouse, brain, ip, 10 mg/kg
[20] = mouse, 10 mg/kg intraperitoneal

T1 sequence (P31424 21-1203): as the sequence (P31424 21-1203) above

Cc1ccc2ccc(-c3cc(F)cc(C#N)c3)cc2n1 [Compound 3, reference compound]
% Glu Max ([1]; average of n ≥ 3): 1.2 ± 0.3% | IC50 ([1]; read-out: mGlu5 IC50, calcium mobilization, EC80 glutamate, HEK293A cells expressing rat mGlu5, average of n ≥ 3): 9.5 ± 1.6 nM

Cc1nc2cc(-c3cc(F)cc(C#N)c3)ccc2s1 [Compound 18, 3-fluoro-5-(2-methylbenzo[d]thiazol-5-yl)benzonitrile]
inhibition of marble burying ([2]; 30 mg/kg ip): Significant inhibition | fraction unbound at 4 h, 1000 ng/g [3]: 0.001 | block of radioligand binding ([4]; [3H]3-methoxy-5-(pyridin-2-ylethynyl)pyridine, at the highest concentration): almost completely block the binding of the radioligand | Ki for binding relative to potency in the functional assay ([4]; [3H]methoxyPEPy competition versus calcium mobilization IC50): approximately eight fold less | selectivity, activity against mGlu7 [5]: inactive | selectivity, activity against mGlu1 [6]: inactive | fraction unbound at 4 h, 1000 ng/g [7]: 0.006 | selectivity, activity against mGlu3 [8]: inactive | selectivity, activity against mGlu4 [9]: inactive | progressive ratio responding for OSS stimuli ([10]; 3, 10, 30 mg/kg i.p.): dose dependently reduce | % Parent Remaining [11]: 18% | % Parent Remaining [12]: 20% | selectivity, activity against mGlu8 [13]: inactive | Tmax [14, 19]: 15 min | concentration at 30 min [14, 19]: 3.75 µM | AUC(0-t) ([14]; male, CD-1, mouse, plasma, ip, 10 mg/kg): 801 ng·h/mL | AUC0-6h in brain [14, 20]: 1530 ng·h/g | brain exposure until the one hour time point [14, 20]: above 500 ng/g | exposure in brain relative to plasma ([14]; mouse, 10 mg/kg intraperitoneal, AUC0-6h): nearly two fold higher | brain exposure expected at 30 mg/kg ([14]; mouse, assuming a dose linear increase in exposure from the 10 mg/kg study): > 10 µM | blockade of the glutamate response [15]: near complete blockade | IC50 [1]: 61 ± 7 nM | % Glu Max ([1]; average of n ≥ 3): 0.63 ± 0.12% | fraction unbound at 4 h, 1000 ng/g [16]: 0.005 | progressive ratio responding for food reinforcer [17]: no significant effects | selectivity, activity against mGlu2 [18]: inactive

Cc1nc(C#Cc2cccnc2)cs1 [MTEP, 3-[(2-methyl-1,3-thiazol-4-yl)ethynyl]pyridine, reference compound]
inhibition of marble burying ([2]; 15 mg/kg ip, positive control): significant effect | progressive ratio responding for OSS stimuli ([10]; 1.5, 5, 15 mg/kg i.p.): dose-dependently reduced
